Holding throughout (format): functional
The species named for assay [1] is Oryctolagus cuniculus. As to the kind of experiment: In vitro 50 % Maximal response in rabbit aorta expressing B1 receptor. The following applies: read-out: ED50 (the source's name).
For assay [2], the species on record is Oryctolagus cuniculus. As to the kind of experiment: The compound was tested in vitro on rabbit aorta for residual response in presence of ultraviolet light. A digest of the protocol:
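Aorta strips in cycloheximide were challenged twice with [des-Arg⁹]BK and checked with 3 µM noradrenaline and 0.2 µM [Sar¹]angiotensin II. They were then incubated with 100 µM (4'-amino)Phe plus the photolabel and irradiated 10 min around 365 nm (18 mW/cm²). This was done once or twice. Residual [des-Arg⁹]BK response at 60 min was expressed as percent of reference tissues.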

In assay [3] the target is T1, B1 bradykinin receptor (Homo sapiens) (UniProt P46663).
T1 sequence (whole entry): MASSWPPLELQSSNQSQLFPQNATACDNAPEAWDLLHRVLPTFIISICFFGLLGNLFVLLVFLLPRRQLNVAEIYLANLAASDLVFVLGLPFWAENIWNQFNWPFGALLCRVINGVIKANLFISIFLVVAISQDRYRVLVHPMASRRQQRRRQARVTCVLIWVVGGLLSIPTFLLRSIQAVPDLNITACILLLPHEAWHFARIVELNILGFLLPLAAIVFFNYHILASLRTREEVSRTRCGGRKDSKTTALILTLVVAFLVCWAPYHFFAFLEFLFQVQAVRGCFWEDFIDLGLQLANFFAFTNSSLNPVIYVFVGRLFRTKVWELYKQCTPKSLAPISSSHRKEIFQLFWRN
Briefly: Intrinsic activity was determined. The following applies: Oryctolagus cuniculus.

Assay [4] concerns the target T2, B2 bradykinin receptor (Homo sapiens) (UniProt P30411).
T2 sequence (whole entry): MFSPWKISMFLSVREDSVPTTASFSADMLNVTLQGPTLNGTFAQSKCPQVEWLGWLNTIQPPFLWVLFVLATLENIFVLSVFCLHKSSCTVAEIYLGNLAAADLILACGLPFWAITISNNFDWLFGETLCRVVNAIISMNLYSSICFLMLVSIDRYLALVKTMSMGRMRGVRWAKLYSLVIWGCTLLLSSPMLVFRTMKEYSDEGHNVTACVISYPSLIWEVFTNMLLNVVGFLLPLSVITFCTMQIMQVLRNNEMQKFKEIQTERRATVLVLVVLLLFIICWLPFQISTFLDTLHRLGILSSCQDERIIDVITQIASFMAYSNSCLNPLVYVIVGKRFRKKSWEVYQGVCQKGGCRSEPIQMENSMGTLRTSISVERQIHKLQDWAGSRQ
Briefly: Percent agonistic activity in rabbit jugular vein expressing B2 receptor relative to bradykinin. Particulars: Oryctolagus cuniculus. In outline:
(§1)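 Isolated rabbit jugular vein strips were equilibrated about 2 h with protease inhibitor SQ 14225 (100 ng/mL) under incandescent light, with no UV. pD₂ was taken as −log of the half-maximal concentration. Relative affinity is given as percent of BK. Specificity was checked by desensitization with BK or an analogue. Antagonists were given as pA₂ from the ID₅₀ that reduces a double agonist dose to a single-dose response.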

The target in assay [5] is T2, B2 bradykinin receptor (Homo sapiens). Briefly: In vitro 50 % Maximal response in jugular vein expressing B2 receptor. Particulars: Oryctolagus cuniculus. A digest of the protocol: as §1

Where a SMILES comes first, the peptide text is derived from it. A value given as a limit tells only on which side of the number the result lay.

As for `NC(N)=NCCC[C@H](N)C(=O)N1CCC[C@H]1C(=O)N1CCC[C@H]1C(=O)NCC(=O)N[C@@H](Cc1ccccc1)C(=O)N[C@@H](CO)C(=O)N1CCC[C@H]1C(=O)N[C@@H](Cc1ccccc1)C(=O)O`, in the assay filed under Oryctolagus cuniculus [1], the EC50 is 68 nM. Besides, the Response in the assay filed under Oryctolagus cuniculus [2] came out at 85%. Further, in assay [3], the Alpha E came to 1. With `NC(N)=NCCC[C@H](N)C(=O)N1CCC[C@H]1C(=O)N1CCC[C@H]1C(=O)NCC(=O)N[C@@H](Cc1ccc(N)cc1)C(=O)N[C@@H](CO)C(=O)N1CCC[C@H]1C(=O)N[C@@H](Cc1ccccc1)C(=O)O`, in the assay filed under Oryctolagus cuniculus [1], the EC50 is 5460 nM. For the same molecule, the Alpha E in assay [3] is 1. On to `NC(N)=NCCC[C@H](N)C(=O)N1CCC[C@H]1C(=O)N1CCC[C@H]1C(=O)NCC(=O)N[C@@H](Cc1ccccc1)C(=O)N[C@@H](CO)C(=O)N1CCC[C@H]1C(=O)N[C@@H](Cc1ccc(N)cc1)C(=O)O`, for which the EC50 in the assay listed under Oryctolagus cuniculus [1] is 4650 nM. Also, in assay [3], the Alpha E came out at 1.

On to `N#[N+]c1ccc(C[C@H](NC(=O)CNC(=O)[C@@H]2CCCN2C(=O)[C@@H]2CCCN2C(=O)[C@@H](N)CCCN=C(N)N)C(=O)N[C@@H](CO)C(=O)N2CCC[C@H]2C(=O)N[C@@H](Cc2ccccc2)C(=O)O)cc1`, for which the EC50 in the assay listed under Oryctolagus cuniculus [1] stood at 3750 nM. The molecule further gave an Alpha E in assay [3] of 1.

Take `[N-]=[N+]=Nc1ccc(C[C@H](NC(=O)CNC(=O)[C@@H]2CCCN2C(=O)[C@@H]2CCCN2C(=O)[C@@H](N)CCCN=C(N)N)C(=O)N[C@@H](CO)C(=O)N2CCC[C@H]2C(=O)N[C@@H](Cc2ccccc2)C(=O)O)cc1`: the EC50 in the assay listed under Oryctolagus cuniculus [1] was determined as 461 nM. For the same molecule, the Response in the assay filed under Oryctolagus cuniculus [2] is 90%. The same molecule returned an Alpha E in assay [3] of 1. Take `NC(N)=NCCC[C@H](N)C(=O)N1CCC[C@H]1C(=O)N1CCC[C@H]1C(=O)NCC(=O)N[C@@H](Cc1ccc([N+](=O)[O-])cc1)C(=O)N[C@@H](CO)C(=O)N1CCC[C@H]1C(=O)N[C@@H](Cc1ccccc1)C(=O)O`: the EC50 in the assay listed under Oryctolagus cuniculus [1] worked out at 437 nM. In the assay listed under Oryctolagus cuniculus [2], the Response came to 92%. The Alpha E in assay [3] worked out at 1. Turning to `CC(C)C[C@H](NC(=O)[C@@H]1CCCN1C(=O)[C@H](CO)NC(=O)[C@H](Cc1ccccc1)NC(=O)CNC(=O)[C@@H]1CCCN1C(=O)[C@@H]1CCCN1C(=O)[C@@H](N)CCCN=C(N)N)C(=O)O`, the Alpha E in assay [3] came out at 0. Still for that read-out and setting: the same measure for `COc1ccc(C[C@H](NC(=O)[C@@H]2CCCN2C(=O)[C@H](CO)NC(=O)[C@H](Cc2ccccc2)NC(=O)CNC(=O)[C@@H]2CCCN2C(=O)[C@@H]2CCCN2C(=O)[C@@H](N)CCCN=C(N)N)C(=O)O)cc1` (H-RPPGFSPY(Me)-OH): 1. The molecule `COc1ccc(C[C@H](NC(=O)[C@@H]2CCCN2C(=O)[C@H](CO)NC(=O)[C@H](Cc2ccccc2)NC(=O)CNC(=O)[C@@H]2CCCN2C(=O)[C@@H]2CCCN2C(=O)[C@@H](N)CCCN=C(N)N)C(=O)N[C@@H](CCCN=C(N)N)C(=O)O)cc1` (H-RPPGFSPY(Me)R-OH) had a Relative affinity in assay [4] of 65%. The same molecule showed an Alpha E in assay [3] of 1. In turn, `COc1ccc(C[C@H](NC(=O)CNC(=O)[C@@H]2CCCN2C(=O)[C@@H]2CCCN2C(=O)[C@@H](N)CCCN=C(N)N)C(=O)N[C@@H](CO)C(=O)N2CCC[C@H]2C(=O)N[C@@H](Cc2ccccc2)C(=O)O)cc1` (H-RPPGY(Me)SPF-OH) yielded an Alpha E in assay [3] of 1. `COc1ccc(C[C@H](NC(=O)CNC(=O)[C@@H]2CCCN2C(=O)[C@@H]2CCCN2C(=O)[C@@H](N)CCCN=C(N)N)C(=O)N[C@@H](CO)C(=O)N2CCC[C@H]2C(=O)N[C@@H](Cc2ccccc2)C(=O)N[C@@H](CCCN=C(N)N)C(=O)O)cc1` (H-RPPGY(Me)SPFR-OH) had a Relative affinity in assay [4] of 14%. This molecule came in with an Alpha E in assay [3] of 1.

With `NC(N)=NCCC[C@H](NC(=O)[C@H](CC1CCCCC1)NC(=O)[C@@H]1CCCN1C(=O)[C@H](CO)NC(=O)[C@H](Cc1ccccc1)NC(=O)CNC(=O)[C@@H]1CCCN1C(=O)[C@@H]1CCCN1C(=O)[C@@H](N)CCCN=C(N)N)C(=O)O` (HELM PEPTIDE1{R.P.P.G.F.S.P.[Cha].R}$$$$V2.0), the Relative affinity in assay [4] is 23%. Also, the Alpha E in assay [3] is 1. With `NC(N)=NCCC[C@H](N)C(=O)N1CCC[C@H]1C(=O)N1CCC[C@H]1C(=O)NCC(=O)N[C@@H](Cc1ccccc1)C(=O)N[C@@H](CO)C(=O)N1CCC[C@H]1C(=O)N[C@@H](CC1CCCCC1)C(=O)O` (HELM PEPTIDE1{R.P.P.G.F.S.P.[Cha]}$$$$V2.0), the Alpha E in assay [3] was determined as 0.

Molecule `NC(N)=NCCC[C@H](NC(=O)[C@H](Cc1cc(I)c(N)c(I)c1)NC(=O)[C@@H]1CCCN1C(=O)[C@H](CO)NC(=O)[C@H](Cc1ccccc1)NC(=O)CNC(=O)[C@@H]1CCCN1C(=O)[C@@H]1CCCN1C(=O)[C@@H](N)CCCN=C(N)N)C(=O)O` (HELM PEPTIDE1{R.P.P.G.F.S.P.[Nc1c(I)cc(C[C@H](N[*:1])C(=O)[*:2])cc1I].R}$$$$V2.0) returned a Relative affinity in assay [4] of under 0.01%. The ED50 in assay [5] is over 100000 nM.

Turning to `NC(N)=NCCC[C@H](NC(=O)[C@H](Cc1ccc(N)cc1)NC(=O)[C@@H]1CCCN1C(=O)[C@H](CO)NC(=O)[C@H](Cc1ccccc1)NC(=O)CNC(=O)[C@@H]1CCCN1C(=O)[C@@H]1CCCN1C(=O)[C@@H](N)CCCN=C(N)N)C(=O)O` (HELM PEPTIDE1{R.P.P.G.F.S.P.[Nc1ccc(C[C@H](N[*:1])C(=O)[*:2])cc1].R}$$$$V2.0), in assay [4], the Relative affinity worked out at 9%. Further, in assay [3], the Alpha E came to 1. In assay [5], this molecule gave an ED50 of 19.5 nM. `NC(N)=NCCC[C@H](NC(=O)[C@H](Cc1ccccc1)NC(=O)[C@@H]1CCCN1C(=O)[C@H](CO)NC(=O)[C@H](CC1CCCCC1)NC(=O)CNC(=O)[C@@H]1CCCN1C(=O)[C@@H]1CCCN1C(=O)[C@@H](N)CCCN=C(N)N)C(=O)O` (HELM PEPTIDE1{R.P.P.G.[Cha].S.P.F.R}$$$$V2.0) had a Relative affinity in assay [4] of 23%. Besides, the Alpha E in assay [3] worked out at 1. In assay [3], `NC(N)=NCCC[C@H](N)C(=O)N1CCC[C@H]1C(=O)N1CCC[C@H]1C(=O)NCC(=O)N[C@@H](CC1CCCCC1)C(=O)N[C@@H](CO)C(=O)N1CCC[C@H]1C(=O)N[C@@H](Cc1ccccc1)C(=O)O` (HELM PEPTIDE1{R.P.P.G.[Cha].S.P.F}$$$$V2.0) returned an Alpha E of 1. In assay [4], `N=C(N)NCCC[C@H](NC(=O)[C@H](Cc1ccccc1)NC(=O)[C@@H]1CCCN1C(=O)[C@H](CO)NC(=O)[C@H](Cc1cc(I)c(N)c(I)c1)NC(=O)CNC(=O)[C@@H]1CCCN1C(=O)[C@@H]1CCCN1C(=O)[C@@H](N)CCCNC(=N)N)C(=O)O` (HELM PEPTIDE1{R.P.P.G.[Nc1c(I)cc(C[C@H](N[*:1])C(=O)[*:2])cc1I].S.P.F.R}$$$$V2.0) showed a Relative affinity of under 0.01%. Further, the ED50 in assay [5] is over 100000 nM. In the case of `NC(N)=NCCC[C@H](NC(=O)[C@H](Cc1ccccc1)NC(=O)[C@@H]1CCCN1C(=O)[C@H](CO)NC(=O)[C@H](Cc1ccc(N)cc1)NC(=O)CNC(=O)[C@@H]1CCCN1C(=O)[C@@H]1CCCN1C(=O)[C@@H](N)CCCN=C(N)N)C(=O)O` (HELM PEPTIDE1{R.P.P.G.[Nc1ccc(C[C@H](N[*:1])C(=O)[*:2])cc1].S.P.F.R}$$$$V2.0), in assay [4], the Relative affinity was 3%. The Alpha E in assay [3] came to 1. The same molecule returned an ED50 in assay [5] of 57 nM. Take H-RPPGASPF-OH: in assay [3], the Alpha E is 1. Consider H-RPPGASPFR-OH, for which, in assay [4], the Relative affinity was 0.1%. In addition, the Alpha E in assay [3] is 1.

Turning to H-RPPGDSPFR-OH, the Relative affinity in assay [4] was 0.08%. In the case of H-RPPGFSPA-OH, the Alpha E in assay [3] stood at 0. Molecule H-RPPGFSPAR-OH gave a Relative affinity in assay [4] of 0.01%. Further, the Alpha E in assay [3] amounted to 1. The molecule H-RPPGFSPDR-OH returned a Relative affinity in assay [4] of 0.04%. H-RPPGFSPLR-OH had a Relative affinity in assay [4] of 0.1%. In addition, in assay [3], the Alpha E amounted to 1.

Molecule H-RPPGFSPY-OH came in with an Alpha E in assay [3] of 1. For the molecule H-RPPGFSPYR-OH, the Relative affinity in assay [4] worked out at 3.5%. In assay [3], this molecule showed an Alpha E of 1. H-RPPGLSPF-OH displayed an Alpha E in assay [3] of 1. H-RPPGLSPFR-OH registered a Relative affinity in assay [4] of 8%. Further, the Alpha E in assay [3] was found to be 1. Take H-RPPGYSPF-OH: the EC50 in the assay filed under Oryctolagus cuniculus [1] stood at 869 nM. In addition, the Alpha E in assay [3] came out at 1.

Molecule H-RPPGYSPFR-OH gave a Relative affinity in assay [4] of 0.3%. Moreover, in assay [3], the Alpha E stood at 1.

(Values after ChEMBL document CHEMBL1121899, “Biological activities of photoaffinity labeling analogues of kinins and their irreversible effects on kinin receptors” (1981).)
